Results: article PMC5477238 (Clinical cancer research : an official journal of the …, 2016)

Assays:
TT cells = assay: Apoptosis assay; type: cell-based, human; settings: 24-hour incubation
Outline: (§1)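 Cells kept in F-12K or RPMI with 10% (vol/vol) FBS at 37°C in humidified 5% CO2. They were split into 10-cm dishes and, 24 hours later, exposed to a range of test compound concentrations for 24 hours. Lysates were prepared in RIPA buffer. Cleaved caspase-3 and cleaved PARP were detected by standard Western blotting.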

LC-2/ad cells = assay: Apoptosis assay; type: cell-based, human; settings: 24-hour incubation
Outline: as §1

HUVEC cells = settings: at 1 μmol/L; cited from earlier work
TT cells (RET C634W) = assay: Cell viability assay; type: cell-based; settings: Homo sapiens, 96 h, read-out: IC50 (cell viability)
[1] = tested on: LC-2/ad cells (CCDC6-RET); assay: Cell viability assay; type: cell-based; settings: Homo sapiens, 72 h, read-out: IC50 (cell viability)
[2] = tested on: phospho-RET, phospho-PLCγ, phospho-ERK, phospho-MEK in LC-2/ad cells; assay: Western blot of RET pathway phosphorylation; type: cell-based, human; settings: 50 nmol/L to 5 μmol/L, 2 hours
[3] = tested on: RET-rearranged lung cancers; settings: cited from earlier work

Row | SMILES | apoptosis (cleaved caspase-3 and cleaved PARP) (TT cells) | apoptosis (cleaved caspase-3 and cleaved PARP) (LC-2/ad cells) | growth inhibitory activity toward HUVEC cells (HUVEC cells) | IC50 (TT cells (RET C634W)) | IC50 [1] | ERK and MEK phosphorylation [2] | patients requiring a dose reduction due to drug-related toxicities ([3]; phase II study) | overall response rate ([3]; phase II trial)
1 | COc1cc2ncnc(Oc3cccc(NC(=O)Nc4cc(C(C)(C)C(F)(F)F)on4)c3)c2cc1OC.Cl [RXDX-105, 1-(3-(6,7-dimethoxyquinazolin-4-yloxy)phenyl)-3-(5-(1,1,1-trifluoro-2-methylpropan-2-yl)isoxazol-3-yl)urea hydrochloride] | no cleavage of caspase-3 and PARP | induced apoptosis | no growth inhibitory activity |  |  |  |  | 
2 | CCc1cc2c(cc1N1CCC(N3CCOCC3)CC1)C(C)(C)c1[nH]c3cc(C#N)ccc3c1C2=O [alectinib] | no cleavage of caspase-3 and PARP was seen in the TT cells, except for the higher doses of alectinib | induced apoptosis |  | 90 nM | 204 nM | neither RXDX-105 nor alectinib treatment showed detectable change |  | 
3 | COc1cc2nccc(Oc3ccc(NC(=O)C4(C(=O)Nc5ccc(F)cc5)CC4)cc3)c2cc1OC [cabozantinib] | no cleavage of caspase-3 and PARP | induced apoptosis |  | 77 nM | 98 nM | able to decrease phospho-ERK and phospho-MEK at as low as 50 nmol/L | approximately two thirds | 28%
